Results from ChEMBL document CHEMBL4689842, “EUbOPEN Chemogenomics Library wave 1” (2021).

System: HEK-293T
Assay: Multiplex assay against HEK293T;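 for Population Tubulin-Different-Phenotype (%): share of the cells with healthy nuclei that show this phenotype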
Type: toxicity, cell-based
Settings: human
Method in brief: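 Phenotypes for tubulin, mitochondrial mass and membrane permeability are expressed as per cents of healthy-nucleus cells. Cells were stained live at seeding with Hoechst33342, BioTracker Green Microtubule Cytoskeleton Dye, MitoTracker Red and Annexin V Alexa Fluor 680, then imaged after compound addition on a CQ1 microscope at 37°C and 5% CO2. Machine-learning gating in CellPathfinder separated Hoechst high-intensity objects from normal cells, divided normal cells by nuclear state (healthy, pyknosed, fragmented) and divided pyknosed cells into mitotic or apoptotic.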

[1] = 12 h, 1 µM, compound concentration 1 uM, replicate 1
[2] = 12 h, 1 µM, compound concentration 1 uM, replicate 2
[3] = 12 h, 10 µM, compound concentration 10 uM, replicate 1
[4] = 12 h, 10 µM, compound concentration 10 uM, replicate 2
[5] = 24 h, 1 µM, compound concentration 1 uM, replicate 1
[6] = 24 h, 1 µM, compound concentration 1 uM, replicate 2
[7] = 24 h, 10 µM, compound concentration 10 uM, replicate 1
[8] = 24 h, 10 µM, compound concentration 10 uM, replicate 2
[9] = 48 h, 1 µM, compound concentration 1 uM, replicate 1
[10] = 48 h, 1 µM, compound concentration 1 uM, replicate 2
[11] = 48 h, 10 µM, compound concentration 10 uM, replicate 1
[12] = 48 h, 10 µM, compound concentration 10 uM, replicate 2

## Cn1cc(-c2[nH]c3cc(NC(=O)[C@H](N)C4CCCCC4)cc4c3c2C=NNC4=O)cn1
[1]
  Population Apoptotic (%): 40%
  Population Fragmented Nuclei (%): 10%
  Population Healthy Nuclei (%): 26%
  Population Hoechst High Intensity Objects (%): 14%
  Population Membrane Permeable-Phenotype (%): 10%
  Population Mitochondria Different-Phenotype (%): 71%
  Population Mitotic Cells (%): 60%
  Population Normal (%): 85%
  Population Pyknosed Nuclei (%): 62%
  Population Tubulin-Different-Phenotype (%): 42%
  Total Cell Count: 344
[2]
  Population Apoptotic (%): 17%
  Population Fragmented Nuclei (%): 6%
  Population Healthy Nuclei (%): 28%
  Population Hoechst High Intensity Objects (%): 6%
  Population Membrane Permeable-Phenotype (%): 11%
  Population Mitochondria Different-Phenotype (%): 7%
  Population Mitotic Cells (%): 82%
  Population Normal (%): 93%
  Population Pyknosed Nuclei (%): 65%
  Population Tubulin-Different-Phenotype (%): 25%
  Total Cell Count: 259
[3]
  Population Apoptotic (%): 64%
  Population Fragmented Nuclei (%): 15%
  Population Healthy Nuclei (%): 24%
  Population Hoechst High Intensity Objects (%): 17%
  Population Membrane Permeable-Phenotype (%): 10%
  Population Mitochondria Different-Phenotype (%): 82%
  Population Mitotic Cells (%): 35%
  Population Normal (%): 82%
  Population Pyknosed Nuclei (%): 60%
  Population Tubulin-Different-Phenotype (%): 62%
  Total Cell Count: 329
[4]
  Population Apoptotic (%): 42%
  Population Fragmented Nuclei (%): 6%
  Population Healthy Nuclei (%): 17%
  Population Hoechst High Intensity Objects (%): 6%
  Population Membrane Permeable-Phenotype (%): 6%
  Population Mitochondria Different-Phenotype (%): 46%
  Population Mitotic Cells (%): 57%
  Population Normal (%): 93%
  Population Pyknosed Nuclei (%): 75%
  Population Tubulin-Different-Phenotype (%): 66%
  Total Cell Count: 180
[5]
  Population Apoptotic (%): 41%
  Population Fragmented Nuclei (%): 13%
  Population Healthy Nuclei (%): 20%
  Population Hoechst High Intensity Objects (%): 19%
  Population Membrane Permeable-Phenotype (%): 5%
  Population Mitochondria Different-Phenotype (%): 62%
  Population Mitotic Cells (%): 58%
  Population Normal (%): 80%
  Population Pyknosed Nuclei (%): 65%
  Population Tubulin-Different-Phenotype (%): 68%
  Total Cell Count: 330
[6]
  Population Apoptotic (%): 40%
  Population Fragmented Nuclei (%): 6%
  Population Healthy Nuclei (%): 26%
  Population Hoechst High Intensity Objects (%): 9%
  Population Membrane Permeable-Phenotype (%): 14%
  Population Mitochondria Different-Phenotype (%): 19%
  Population Mitotic Cells (%): 59%
  Population Normal (%): 90%
  Population Pyknosed Nuclei (%): 67%
  Population Tubulin-Different-Phenotype (%): 53%
  Total Cell Count: 263
[7]
  Population Apoptotic (%): 74%
  Population Fragmented Nuclei (%): 17%
  Population Healthy Nuclei (%): 13%
  Population Hoechst High Intensity Objects (%): 17%
  Population Membrane Permeable-Phenotype (%): 14%
  Population Mitochondria Different-Phenotype (%): 97%
  Population Mitotic Cells (%): 25%
  Population Normal (%): 82%
  Population Pyknosed Nuclei (%): 69%
  Population Tubulin-Different-Phenotype (%): 82%
  Total Cell Count: 311
[8]
  Population Apoptotic (%): 72%
  Population Fragmented Nuclei (%): 6%
  Population Healthy Nuclei (%): 6%
  Population Hoechst High Intensity Objects (%): 12%
  Population Membrane Permeable-Phenotype (%): 0%
  Population Mitochondria Different-Phenotype (%): 70%
  Population Mitotic Cells (%): 27%
  Population Normal (%): 87%
  Population Pyknosed Nuclei (%): 86%
  Population Tubulin-Different-Phenotype (%): 70%
  Total Cell Count: 175
[9]
  Population Apoptotic (%): 36%
  Population Fragmented Nuclei (%): 22%
  Population Healthy Nuclei (%): 5%
  Population Hoechst High Intensity Objects (%): 23%
  Population Membrane Permeable-Phenotype (%): 6%
  Population Mitochondria Different-Phenotype (%): 46%
  Population Mitotic Cells (%): 63%
  Population Normal (%): 76%
  Population Pyknosed Nuclei (%): 71%
  Population Tubulin-Different-Phenotype (%): 60%
  Total Cell Count: 373
[10]
  Population Apoptotic (%): 52%
  Population Fragmented Nuclei (%): 10%
  Population Healthy Nuclei (%): 14%
  Population Hoechst High Intensity Objects (%): 17%
  Population Membrane Permeable-Phenotype (%): 17%
  Population Mitochondria Different-Phenotype (%): 20%
  Population Mitotic Cells (%): 47%
  Population Normal (%): 82%
  Population Pyknosed Nuclei (%): 75%
  Population Tubulin-Different-Phenotype (%): 64%
  Total Cell Count: 278
[11]
  Population Apoptotic (%): 72%
  Population Fragmented Nuclei (%): 20%
  Population Healthy Nuclei (%): 3%
  Population Hoechst High Intensity Objects (%): 20%
  Population Membrane Permeable-Phenotype (%): 11%
  Population Mitochondria Different-Phenotype (%): 77%
  Population Mitotic Cells (%): 27%
  Population Normal (%): 79%
  Population Pyknosed Nuclei (%): 76%
  Population Tubulin-Different-Phenotype (%): 66%
  Total Cell Count: 331
[12]
  Population Apoptotic (%): 89%
  Population Fragmented Nuclei (%): 5%
  Population Healthy Nuclei (%): 1%
  Population Hoechst High Intensity Objects (%): 15%
  Population Membrane Permeable-Phenotype (%): 0%
  Population Mitochondria Different-Phenotype (%): 66%
  Population Mitotic Cells (%): 10%
  Population Normal (%): 84%
  Population Pyknosed Nuclei (%): 92%
  Total Cell Count: 179
